# High-throughput results (PubChem BioAssay)
# Sampled rows, rich in hits. Any-hit rate of the full collection: about 3.3%.
# PMI act hi M6P: PMI (human) activation, high substrate. coupled PMI enzyme assay, resazurin fluorescence, 20 min; hits give high values; 1 = untreated enzyme, 0 = substrate-free blank. activation factor at 20 µM. hit rate 0.34% among 190,000. AID 1216;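 active = activation factor of 2 or more at 20 µM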
#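 assay system = human phosphomannose isomerase with PGI, G6PDH, diaphorase coupling enzymes | quantity = 15 ng/mL PMI | incubation = enzyme reaction with compound 20 min at room temperature | medium = HEPES pH 7.4 buffer with MgCl2 and Tween-20 | compound dosing = one concentration, 20 µM, in 1% DMSO | measured by = Diaphorase-driven resazurin-to-resorufin fluorescence, excitation 544, emission 590 nm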
# PMI activator: phosphomannose isomerase (human) activation. P34949. activation factor at 20 µM. purified human PMI, coupled resazurin fluorescence, 20 min; hits give high values; 1 = vehicle control, 0 substrate-free wells. AID 1214. hit rate 0.005% among 190,000;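 active = activation factor of 2 or more at 20 µM, relative to plate controls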
# ABCG2 block: human ABCG2 inhibition, ABCB1 as counter-screen | Q9UNQ0 | inhibition, % at 6.6 µM | AID 1325 | hit rate 0.1% among 190,000 | IgMXP3 cells, JC-1 efflux, flow cytometry;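 active = inhibition above 80%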;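 also: 0% = DMSO and 100% = nicardipine control wells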
#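 Assay system – ABCG2 IgMXP3 and barcoded ABCB1 CCRF-Adr cell mix · Input – 3 million cells/mL in well · Reagent – JC-1 fluorescent substrate · Compound – single test compound dose, 6.6 µM final · Timing – 10 min exposure at 25 °C with rotation, no wash · Detection – flow cytometry of retained JC-1 fluorescence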
# ROMK mod: modulators of human ROMK potassium channel | P48048 | Tet-inducible ROMK, thallium flux fluorescence; actives lie on both sides | B-score at 10 µM | hit rate 2% among 130,000 | AID 1918;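 active = signal ratio slope over the read window, or its plate-corrected B-score, at least 3 SD from the plate mean, either direction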;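 also: B-score of the F/F0 ratio slope over 7 to 12 s after thallium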
# Cl transport mod: modulates chloride dependent transport by human KCC2; Q9H2X9; KCC2 cells, thallium flux FluoZin-2 fluorescence; B-score of Tl+ flux slope (higher = more flux/activation; lower = inhibition) at 10 µM; hit rate 2.2% among 190,000; AID 1456;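 active = thallium flux slope and its plate-corrected score both differing from the plate sample mean at a set confidence after two filtering rounds, in either direction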;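 also: slope of fluorescence scaled to starting intensity during 10 to 20 s after thallium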
# Target sequence (Q9H2X9 whole entry, looked up): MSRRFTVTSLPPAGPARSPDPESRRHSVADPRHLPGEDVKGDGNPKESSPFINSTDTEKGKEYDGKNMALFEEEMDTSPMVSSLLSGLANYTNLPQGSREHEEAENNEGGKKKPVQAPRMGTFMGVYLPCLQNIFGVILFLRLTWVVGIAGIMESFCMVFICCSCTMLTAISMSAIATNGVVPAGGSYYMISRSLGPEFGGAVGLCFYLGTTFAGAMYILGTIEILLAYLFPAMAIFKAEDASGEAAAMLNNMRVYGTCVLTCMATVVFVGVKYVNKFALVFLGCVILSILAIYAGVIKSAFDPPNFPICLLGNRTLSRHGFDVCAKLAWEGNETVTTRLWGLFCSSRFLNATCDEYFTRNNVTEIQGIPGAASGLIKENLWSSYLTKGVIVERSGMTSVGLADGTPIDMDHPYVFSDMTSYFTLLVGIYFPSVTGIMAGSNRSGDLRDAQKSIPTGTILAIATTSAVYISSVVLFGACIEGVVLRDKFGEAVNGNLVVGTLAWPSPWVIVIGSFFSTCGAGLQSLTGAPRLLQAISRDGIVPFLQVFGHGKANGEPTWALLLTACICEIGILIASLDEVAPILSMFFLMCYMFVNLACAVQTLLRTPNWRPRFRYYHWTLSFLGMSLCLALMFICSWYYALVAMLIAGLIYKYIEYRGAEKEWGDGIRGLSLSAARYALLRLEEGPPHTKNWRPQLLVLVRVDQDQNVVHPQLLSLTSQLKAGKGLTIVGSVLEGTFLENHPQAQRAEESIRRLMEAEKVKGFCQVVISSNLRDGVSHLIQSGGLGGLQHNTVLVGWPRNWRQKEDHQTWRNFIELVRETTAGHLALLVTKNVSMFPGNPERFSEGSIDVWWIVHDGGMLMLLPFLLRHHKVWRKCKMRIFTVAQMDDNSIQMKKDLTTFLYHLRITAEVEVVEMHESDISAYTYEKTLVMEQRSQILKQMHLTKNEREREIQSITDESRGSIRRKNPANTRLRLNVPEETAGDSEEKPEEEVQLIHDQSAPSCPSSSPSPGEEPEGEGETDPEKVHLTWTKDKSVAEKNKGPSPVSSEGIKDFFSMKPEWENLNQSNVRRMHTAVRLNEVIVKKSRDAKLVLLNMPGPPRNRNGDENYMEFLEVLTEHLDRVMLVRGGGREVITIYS
# ABCB1 block: blocks JC-1 efflux by human ABCB1 transporter | inhibition, % at 6.6 µM | P08183 | AID 1326 | hit rate 0.067% among 190,000 | CCRF-Adr cells, flow cytometry; in the data active = inhibition above about 40%;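 also: 0% = vehicle and 100% = reference inhibitor; higher value means more JC-1 retained so stronger ABCB1 efflux block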
# ROMK hit retest: human ROMK channel modulation, retest confirmation | shares compounds with ROMK mod | ROMK thallium flux, fluorescence ratio; hits give low values | normalized thallium flux (F/F0 slope) at 10 µM | hit rate 54% among 3,000 | AID 1917;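 active = Flux at 10 µM at least 3 SD below or above vehicle control mean in one or both replicates; inconclusive = no clear call, values can overlap the other calls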
# Numbers without * were called inactive; i = inactive; ? = inconclusive; nt = not tested or not shown.
SMILES,PMI act hi M6P,PMI activator,ABCG2 block,ROMK mod,Cl transport mod,ABCB1 block,ROMK hit retest
O=c1[nH]c(=O)n(CC2CCCO2)c(O)c1/C=C1\C=Nc2ccccc21 (stereo not given),1,1,-1,0.081,-1.5,0,0.058*
Cc1nc(SCc2c(Cl)cccc2Cl)nc(OC(=O)N(C)C)c1C,nt,nt,nt,-0.6,-0.67,nt,nt
CCOc1ccc(-c2c(C)n(-c3ccc(OCC)cc3)c3[n+]2CCCCC3)cc1,nt,nt,nt,nt,0.6,nt,0.043*
C=CCn1c(O)c(C=NC2CCN(Cc3ccccc3)CC2)c(=O)[nH]c1=O,nt,nt,nt,-1.4,0.0067,nt,nt
Cc1cccc(N2C(=O)NC(=O)/C(=C/c3cc4c(cc3[N+](=O)[O-])OCO4)C2=O)c1,0.8,1,-6,-2.8*,-0.024,-1,0.056*
CCOC(=O)c1c(C)n(Cc2ccco2)c2ccc(O)cc12,1,0.8,3,nt,-0.39,0,nt
CCOC(=O)c1c(-n2c(C)cc(C=C3C(=O)NC(=O)NC3=O)c2C)sc2c1CCCC2,1.1,1.1,5,-4.7*,0.55,2,?
Cc1oc(-c2ccccc2Cl)nc1CN1C(=O)CN=C(c2ccccc2)c2ccccc21,0.9,0.9,10,-2.8*,-1.3,7,0.058*
COc1cc(N2CCOCC2)ccc1/C=C1\C(=O)NC(=O)N(C2CCCCC2)C1=O,0.8,0.9,-3,-2.5*,0.16,-1,0.072
CCN(CC)c1ccc(CNCCc2ccc(F)cc2)cc1,1,1,3,-2.8*,0.24,1,0.054*
C=C(COC(=O)CCC(=O)O)CC1CC(O)[C@]2(C)OC3CC4OC5C[C@]6(C)O[C@]7(C)CCC8OC9C[C@]%10(C)OC%11C(C)=CC(=O)OC%11CC%10OC9C[C@@H](C)C8OC7CC6O[C@]5(C)C/C=C\C4OC3CC2O1 (stereo not given in full),nt,nt,nt,nt,0.58,nt,0.081
CN(C)C(=O)Nc1cccc(OC(=O)N(C)C)c1,0.8,0.8,0,nt,nt,1,0.088
Cn1c(=O)c2c(nc(N/N=C/c3c(O)n(-c4ccccc4)c(=S)[nH]c3=O)n2C)n(C)c1=O,0.8,0.8,-3,0.52,-2.6,-1,nt
O=c1[nH]c(=S)n(-c2ccc(Br)cc2)c(O)c1C=Nc1ccc(N2CCOCC2)cc1,0.8,1,-1,0.0084,-2.8,0,0.064*
CCOP(=S)(OCC)N1CCOCCOCCN(P(=S)(OCC)OCC)CCOCCOCC1,0.9,0.9,0,-2*,0.57,1,0.076
O=C(O)c1c[nH]c2ccc(S(=O)(=O)N(CCCl)CCCl)cc12,1.1,1.1,2,-0.23,0.085,0,nt
Cc1ccccc1N1C(=O)NC(=O)/C(=C\c2cc(Br)c(N3CCOCC3)o2)C1=O,1.1,1.1,0,nt,i,0,0.025*
Cc1nc2ccc(Cl)cc2c(-c2ccccc2)c1C(=O)O,1.1,1.1,0,nt,0.0099,1,nt
COc1cc2c(cc1OC)-c1c(OC)c(OC)c(OC)c3ccnc(c13)C2=O,0.5,0.8,25,-4.8*,-2.9,5,0.048*
Cc1ccc2c(c1)C1CN(C)CCC1N2C(=O)/C=C/c1ccc2c(c1)OCO2 (stereo not given),1,1,3,-0.43,-2.1,2,nt
CCCCNC(=O)Nc1ccc(C(O)(C(=O)OC)C(F)(F)F)cc1 (stereo not given),1,1,6,0.04,nt,0,nt
N#CSCC(=O)N1c2ccccc2CCc2ccccc21,1,0.9,13,-3.9*,2.3,3,0.046*
COc1ccc(CCNC2CCCCC2)cc1,1.1,1,-2,-0.47,-0.79,0,nt
O=c1[nH]c(=S)n(C2CCCCC2)c(O)c1/C=N/N1CCOCC1,nt,nt,nt,nt,1.4,nt,nt
O=C(COc1ccccc1)N1CCN(C2CCCC2)CC1,1,0.9,-5,nt,0.22,0,nt
SMILES,PMI act hi M6P,PMI activator,ABCG2 block,ROMK mod,Cl transport mod,ABCB1 block,ROMK hit retest
Cc1noc(C)c1C(=O)N1CCC2(CC1)OCCO2,1.1,1,0,3.1*,0.63,0,0.087
CCOC(=O)c1c(/N=C/C2C(=O)NC(=S)NC2=O)sc(C)c1C,1.1,0.9,0,-2,-1.3,0,nt
COc1ccc(CCC(C)NCCc2ccccc2)cc1 (stereo not given),1,1,1,-3.9*,0.69,1,0.062*
CCCCCSc1cc(O)c(C(CNC)C(C)C)cc1OC (stereo not given),0.8,0.9,2,-3.2*,2,3,0.057*
O=c1[nH]c(=S)n(C2CC2)c(O)c1C=NCCN1CCOCC1,nt,nt,nt,nt,1.6,nt,nt
CC/C(=N\Nc1ccccc1)c1c(O)n(-c2ccc(OC)cc2)c(=O)[nH]c1=O,nt,nt,nt,nt,0.015,nt,nt
CCOc1ccc(N2C(=O)NC(=O)/C(=C/c3cnc(SC)nc3)C2=O)cc1,1.3,1.1,-1,0.22,-0.074,-1,nt
Cc1cccc(N2C(=O)NC(=O)/C(=C\c3cc(C)n(-c4sc5c(c4C#N)CCCC5)c3C)C2=O)c1C,1,0.9,-14,nt,-0.51,0,nt
CN(C)C(=O)Oc1cccc(NC(=O)c2ccccc2C(F)(F)F)c1,nt,nt,nt,nt,1.6,nt,nt
CCCCCc1nc2c(c(=O)c3ccccc3n2C)c(=O)n1C1CCCCCC1,1,0.9,12,nt,-1.2,1,0.053*
CCNC(=O)C1OC(n2cnc3c(N)ncnc32)C(O)C1O (stereo not given),nt,nt,nt,4.3*,nt,nt,?
CN(C)c1ccc(N=Cc2c(O)n(CCC3=CCCCC3)c(=O)[nH]c2=O)cc1,0.7,1,11,-2.7,nt,1,nt
CCCCn1c(C)c(C(=O)OCC)c2c(CN3CCOCC3)c(O)ccc21,0.9,0.9,2,-2.3*,nt,1,0.066*
Cc1ccc(CN2C(=O)NC(=O)C3(Cc4c(nc5ccccn5c4=O)N4CCCCCC43)C2=O)cc1 (stereo not given),1,0.9,8,-2.9*,-2,35,0.064*
COC(=O)C1=Nc2ccccc2/C1=C\c1c(O)n(-c2cc(OC)ccc2OC)c(=O)[nH]c1=O,1,1,-11,0.24,1,-1,nt
Cc1ccc(-n2c(O)c(C=Nc3ccc(S(=O)(=O)N(C)C)cc3)c(=O)[nH]c2=O)cc1,1.3,1.1,2,0.041,-0.15,1,nt
COCCN1Cc2cc(=O)n3c([nH]c4ccccc43)c2C1=N,0.9,1,2,-0.45,1.2,-1,nt
Cc1[nH]c2ccccc2c1C(=O)C(=O)N1CC2CC(C1)c1cccc(=O)n1C2 (stereo not given),1,1,-1,-0.5,0.95,0,nt
CN1CCc2nc(N)c(C#N)c(-c3ccccc3)c2C1,1,1,2,nt,nt,0,nt
CC(=O)c1ccc2c(c1)OCO2,1,1.1,1,3*,-0.17,1,0.071
NC(=O)Nc1ccc(C(=O)OCC(=O)Nc2ccc(Cl)cc2C(=O)c2ccccc2)cc1,1,1,-4,0.12,0.19,-3,nt
O=C1NC(=O)N(c2ccc3c(c2)OCO3)C(=O)/C1=C\c1ccc(N2CCCCC2)o1,1,0.9,7,nt,-1.8,0,0.052*
